Activity calls are given as the source filed them. The calls are words filed in the database; no cut-off is given here.
Columns and labels:
HCT-8 = test: Cytotoxicity against human HCT8 cells at 10^-6 M after 96 hrs by MTT assay; type: functional, cell-based
[1] = system: Human immunodeficiency virus 1; test: Antiviral activity against HIV1 harboring vesicular stomatitis virus glycoprotein infected in human 293T cells assessed as inhibition of viral replication at 10 uM after 48 hrs by luciferase activity based luminometer analysis; type: functional, organism-based
BGC-823 = test: Cytotoxicity against human BGC823 cells at 10^-6 M after 96 hrs by MTT assay; type: functional, cell-based
Aorta = test: Vasorelaxant activity in Sprague-Dawley rat […] thoracic aorta assessed as inhibition of phenylephrine-induced vasoconstriction at 10^-6 M relative to control; type: functional; set-up: scale not given: the % may be the effect or the level left
In short: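 Read-out was percent relaxation of phenylephrine-precontracted vessels. Verapamil served as the positive control at the same test concentration.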

A549 = test: Cytotoxicity against human A549 cells at 10^-6 M after 96 hrs by MTT assay; type: functional, cell-based
Bel-7402 = test: Cytotoxicity against human Bel7402 cells at 10^-6 M after 96 hrs by MTT assay; type: functional, cell-based
Liver microsomes = test: Antioxidant activity against Fe2+-cystine-induced lipid peroxidation in rat liver microsomes at 10^-6 M after 15 mins by thiobarbituric acid method; type: functional; conditions: Microsome
[2] = target: T1, Tyrosine-protein phosphatase non-receptor type 1 (Homo sapiens) (UniProt P18031); test: Inhibition of human recombinant GST-tagged PTP1B assessed as conversion of para-nitrophenyl phosphate to para-nitrophenol at 10^-6 M after 10 mins by microplate spectrophotometer analysis
T1 sequence (whole entry): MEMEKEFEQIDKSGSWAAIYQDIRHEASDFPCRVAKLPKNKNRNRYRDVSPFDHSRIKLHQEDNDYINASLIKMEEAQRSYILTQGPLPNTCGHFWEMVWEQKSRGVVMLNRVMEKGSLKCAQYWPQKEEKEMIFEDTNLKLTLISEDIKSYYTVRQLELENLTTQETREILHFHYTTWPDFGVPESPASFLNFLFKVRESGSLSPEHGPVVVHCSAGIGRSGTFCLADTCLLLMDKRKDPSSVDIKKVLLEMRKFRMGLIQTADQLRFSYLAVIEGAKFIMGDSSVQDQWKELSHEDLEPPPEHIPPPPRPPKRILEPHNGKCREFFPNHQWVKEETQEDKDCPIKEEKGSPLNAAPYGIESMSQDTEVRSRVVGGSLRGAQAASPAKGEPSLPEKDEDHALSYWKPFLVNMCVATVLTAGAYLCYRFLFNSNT

KETR3 = test: Cytotoxicity against human Ketr3 cells at 10^-6 M after 96 hrs by MTT assay; type: functional, cell-based
MCF7 = test: Cytotoxicity against human MCF7 cells at 10^-6 M after 96 hrs by MTT assay; type: functional, cell-based
[3] = system: Human immunodeficiency virus 1; test: Antiviral activity against HIV1 harboring vesicular stomatitis virus glycoprotein infected in human 293T cells assessed as inhibition of viral replication after 48 hrs by luciferase activity based luminometer analysis; type: functional, organism-based; conditions: Human immunodeficiency virus 1, HEK-293T

Structure (SMILES)	Activity (HCT-8)	Activity [1]	Activity (BGC-823)	Activity (Aorta) [%]	Activity (A549)	Activity (Bel-7402)	Activity (Liver microsomes)	inhibition [2]	Activity (KETR3)	Activity (MCF7)	IC50 [3] [µM]
CC(=O)O[C@H]1[C@@H](C)C[C@]2(OC(C)=O)C(=O)/C(C)=C/[C@H]3[C@H](CC/C(C)=C/[C@@H]12)C3(C)C	inactive	inactive	inactive	<30	inactive	inactive	inactive	inactive	inactive	inactive	–
COc1ccc(CCN(C)CCCC(C#N)(c2ccc(OC)c(OC)c2)C(C)C)cc1OC (configuration not stated) [VERAPAMIL]	–	–	–	44	–	–	–	–	–	–	–
C=C1CC[C@H]2[C@H](/C=C(\C)C(=O)[C@@]3(OC(=O)/C=C/c4ccccc4)C[C@H](C)[C@H](O)[C@@H]3[C@H]1O)C2(C)C	inactive	inactive	inactive	<30	inactive	inactive	inactive	inactive	inactive	inactive	–
C/C1=C\[C@H]2[C@@H](O)[C@@H](C)C[C@]2(OC(=O)/C=C/c2ccccc2)C(=O)/C(C)=C/[C@H]2[C@H](CC1)C2(C)C	inactive	–	inactive	<30	inactive	inactive	inactive	inactive	inactive	inactive	8.2
CC(=O)O[C@@H]1[C@H]2[C@@H](O)/C(C)=C\C[C@H]3[C@H](/C=C(\C)C(=O)[C@@]2(OC(=O)c2ccccc2)C[C@@H]1C)C3(C)C	inactive	inactive	inactive	48	inactive	inactive	inactive	inactive	inactive	inactive	–
C/C1=C/C[C@H]2[C@@H](/C=C(\C)C(=O)[C@@]3(OC(=O)c4ccccc4)C[C@H](C)[C@H](O)[C@@H]3[C@@H]1O)C2(C)C	–	inactive	–	53	–	–	–	–	–	–	–
CC(=O)O[C@@H]1[C@@H]2[C@H]3O[C@]3(C)CC[C@H]3[C@H](/C=C(\C)C(=O)[C@@]2(OC(C)=O)C[C@@H]1C)C3(C)C	inactive	inactive	inactive	<30	inactive	inactive	inactive	inactive	inactive	inactive	–
CC(=O)O[C@]12C[C@H](C)[C@H](O)[C@@H]1[C@H]1O[C@]1(C)CC[C@H]1[C@H](/C=C(\C)C2=O)C1(C)C	inactive	inactive	inactive	<30	inactive	inactive	inactive	inactive	inactive	inactive	–
C/C1=C\[C@H]2[C@H](CC[C@@]3(C)O[C@@H]3[C@H]3[C@@H](OC(=O)c4ccccc4)[C@@H](C)C[C@]3(O)C1=O)C2(C)C	inactive	inactive	inactive	48	inactive	inactive	inactive	inactive	inactive	inactive	–
C/C1=C\[C@H]2[C@@H](O)[C@@H](C)C[C@]2(OC(=O)c2ccccc2)C(=O)/C(C)=C/[C@H]2[C@H](CC1)C2(C)C	inactive	inactive	inactive	42	inactive	inactive	inactive	inactive	inactive	inactive	–
CC(=O)O[C@@H]1[C@@H]2[C@H]3O[C@]3(C)CC[C@H]3[C@H](/C=C(\C)C(=O)[C@@]2(OC(=O)c2ccccc2)C[C@@H]1C)C3(C)C	inactive	inactive	inactive	41	inactive	inactive	inactive	inactive	inactive	inactive	–
C/C1=C/C[C@H]2[C@H](/C=C(\C)C(=O)[C@@]3(O)C[C@H](C)[C@H](O)[C@@H]3[C@H]1OC(=O)/C=C/c1ccccc1)C2(C)C	inactive	inactive	inactive	<30	inactive	inactive	inactive	inactive	inactive	inactive	–
C/C1=C\[C@H]2[C@H](CC[C@@]3(C)O[C@@H]3[C@H]3[C@@H](OC(=O)/C=C/c4ccccc4)[C@@H](C)C[C@]3(O)C1=O)C2(C)C	inactive	inactive	inactive	<30	inactive	inactive	inactive	inactive	inactive	inactive	–
CC(=O)O[C@@H]1[C@@H]2[C@H]3O[C@]3(C)CC[C@H]3[C@H](/C=C(\C)C(=O)[C@@]2(O)C[C@@H]1C)C3(C)C	inactive	inactive	inactive	<30	inactive	inactive	inactive	inactive	inactive	inactive	–
C/C1=C/C[C@H]2[C@H](/C=C(\C)C(=O)[C@@]3(OC(=O)/C=C/c4ccccc4)C[C@H](C)[C@@H]4OC(C)(C)O[C@@H]1[C@@H]43)C2(C)C	inactive	–	inactive	<30	inactive	inactive	inactive	inactive	inactive	inactive	–
C/C1=C/C[C@H]2[C@@H](/C=C(\C)C(=O)[C@@]3(O)C[C@H](C)[C@H](OC(=O)/C=C/c4ccccc4)[C@H]3[C@H]1O)C2(C)C	inactive	inactive	inactive	<30	inactive	inactive	inactive	inactive	inactive	inactive	–
C/C1=C\[C@H]2[C@H](CC[C@@]3(C)O[C@@H]3[C@H]3[C@@H](OC(=O)c4ccccc4)[C@@H](C)C[C@]3(OC(=O)c3ccccc3)C1=O)C2(C)C	inactive	inactive	inactive	<30	inactive	inactive	inactive	inactive	inactive	inactive	–
C/C1=C\[C@H]2[C@@H](OC(=O)/C=C/c3ccccc3)[C@@H](C)C[C@]2(O)C(=O)/C(C)=C/[C@H]2[C@H](CC1)C2(C)C	inactive	inactive	inactive	<30	inactive	inactive	inactive	inactive	inactive	inactive	–
CC(=O)O[C@H]1/C(C)=C\C[C@H]2[C@H](/C=C(\C)C(=O)[C@@]3(OC(=O)c4ccccc4)C[C@H](C)[C@H](O)[C@H]13)C2(C)C	inactive	inactive	inactive	50	inactive	inactive	inactive	inactive	inactive	inactive	–
